According to ChEMBL document CHEMBL1140214, “Antitumor activity of new substituted 3-(5-imidazo[2,1-b]thiazolylmethylene)-2-indolinones and 3-(5-imidazo[2,1-b]thiadiazolylmethylene)-2-indolinones: selectivity against colon tumor cells and effect on cell cycle-related events” (2008):
Calls of active or inactive are those of the source. The calls are words filed in the database; no cut-off is given here.

Experiments:
Leukemia cell = experiment: Antitumor activity against human Leukemia cells after 48 hrs by SRB assay; format: functional; details: for GI50 / TGI: Homo sapiens, Leukemia cell, 48 h; for TGI: read-out: pTGI (converted)
Method in brief: (§1)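 NCI 60-cell panel two-stage screen: a single-dose pass at 10^-5 M, then five-dose testing for active compounds. Compounds were dissolved in DMSO and tested at five 10-fold dilutions, the highest 10^-4 M (10^-3 M in some cases). Results are given as the negative log molar concentration at three end points: pGI50, pTGI (total growth inhibition) and pLC50. Means are panel-subtype averages.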

NSCLC = experiment: Antitumor activity against human NSCLC cells after 48 hrs by SRB assay; format: functional; details: for GI50 / TGI: Homo sapiens, NSCLC, 48 h; for TGI: read-out: pTGI (converted); method in brief: as §1
[1] = Antitumor activity against human Colon cancer cells after 48 hrs by SRB assay; format: functional, Cancer cell lines; details: for GI50 / TGI: Homo sapiens, Cancer cell lines, 48 h; for TGI: read-out: pTGI (converted); method in brief: as §1
[2] = Antitumor activity against human CNS cancer cells after 48 hrs by SRB assay; format: functional, Cancer cell lines; details: for TGI: read-out: pTGI (converted); method in brief: as §1
Melanoma cell = experiment: Antitumor activity against human Melanoma cells after 48 hrs by SRB assay; format: functional; details: for CC50: read-out: pLC50 (the source's name) (converted); for TGI: read-out: pTGI (converted); method in brief: as §1
[3] = Antitumor activity against human ovarian cancer cells after 48 hrs by SRB assay; format: functional, Cancer cell lines; details: for GI50 / TGI: Homo sapiens, Cancer cell lines, 48 h; for TGI: read-out: pTGI (converted); method in brief: as §1
[4] = Antitumor activity against human renal cancer cells after 48 hrs by SRB assay; format: functional, Cancer cell lines; details: for TGI: read-out: pTGI (converted); method in brief: as §1
[5] = Antitumor activity against human prostate cancer cells after 48 hrs by SRB assay; format: functional, Cancer cell lines; details: for GI50 / TGI: Homo sapiens, Cancer cell lines, 48 h; for TGI: read-out: pTGI (converted); method in brief: as §1
[6] = Antitumor activity against human Breast cancer cells after 48 hrs by SRB assay; format: functional, Cancer cell lines; details: for GI50 / TGI: Homo sapiens, Cancer cell lines, 48 h; for TGI: read-out: pTGI (converted); method in brief: as §1
HT-29 [7] = experiment: Cell cycle arrest in human HT-29 cells assessed as accumulation at G2/M phase at 30 nM after 24 hrs by flow cytometry; format: functional, cell-based
Method in brief: (§2)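 HT-29 cells were grown in RPMI 1640 with 10% FBS and 2 mM L-glutamine at 37 °C, 5% CO2, and treated 24 h after plating at 2 × 10^4 cells/cm^2. Exposure was 24 h at 0.5–2 µM test compound or 30 nM vincristine, with DMSO controls. Cells were stained with propidium iodide, RNase and NP-40 for 30 min in the dark, then DNA content was read by flow cytometry. Mean ± SEM, n=3.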

[8] = molecular target: T1, Ornithine decarboxylase (Homo sapiens) (UniProt P11926); experiment: Inhibition of ornithine decarboxylase in human HT-29 cells assessed as release of radioactive CO2 from [14C-carboxyl] ornithine; format: cell-based
T1 sequence (whole entry): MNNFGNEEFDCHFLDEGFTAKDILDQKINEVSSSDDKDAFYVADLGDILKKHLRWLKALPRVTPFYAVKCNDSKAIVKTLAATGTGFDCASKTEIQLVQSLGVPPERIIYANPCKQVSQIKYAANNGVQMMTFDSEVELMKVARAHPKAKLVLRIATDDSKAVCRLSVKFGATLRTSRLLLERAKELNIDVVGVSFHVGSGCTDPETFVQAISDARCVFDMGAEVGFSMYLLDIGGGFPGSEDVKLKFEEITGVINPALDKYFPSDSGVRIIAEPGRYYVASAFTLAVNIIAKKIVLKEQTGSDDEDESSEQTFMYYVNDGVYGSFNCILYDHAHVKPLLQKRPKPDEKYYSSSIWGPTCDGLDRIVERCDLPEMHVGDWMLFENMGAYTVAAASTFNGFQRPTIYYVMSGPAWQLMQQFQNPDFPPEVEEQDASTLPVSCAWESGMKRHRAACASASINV
Method in brief: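 Extracts were taken from HT-29 cells after 24 h exposure to the indicated concentrations of test compound or vincristine. ODC activity was read as 14CO2 released from [14C-carboxyl]ornithine. Mean ± SEM, n=3.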

HT-29 [9] = experiment: Cell cycle arrest in human HT-29 cells assessed as accumulation at G2/M phase after 24 hrs by flow cytometry; format: functional, cell-based; method in brief: as §2
HT-29 [10] = experiment: Cell cycle arrest in human HT-29 cells assessed as accumulation at G2/M phase at 2 uM after 24 hrs by flow cytometry; format: functional; method in brief: as §2
HT-29 [11] = experiment: Increase in cellular tubulin condensation in human HT-29 cells at 1 uM after 24 hrs using DAPI staining by immunofluorescence technique; format: functional, cell-based
Method in brief: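 HT-29 cells on glass coverslips at 1 × 10^4 cells/cm^2 were treated 24 h at 1 µM, or with 30 nM vincristine. After fixation they were stained overnight at 4 °C with anti-α-tubulin mouse monoclonal, then 1 h at room temperature with FITC anti-mouse IgG, and counterstained with DAPI. Imaging was by laser scanning confocal microscopy.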

HT-29 [12] = experiment: Inhibition of cell proliferation in human HT-29 cells at 2 uM; format: functional, cell-based
Method in brief: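 HT-29 cells in RPMI 1640 with 10% FBS were exposed to compound in fresh medium 24 h after plating, with DMSO controls. Cells were counted daily and viability was checked by Trypan blue exclusion.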

HT-29 [13] = experiment: Induction of apoptosis in human HT-29 cells assessed as caspase activity after 48 hrs by fluorimetric assay; format: functional, cell-based
Method in brief: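 DEVDase (caspase) activity was measured fluorometrically in extracts of HT-29 cells treated for 24 or 48 h at the indicated concentrations.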

[14] = Homo sapiens, Cancer cell lines, 48 h, read-out: pGI50 (converted)
[15] = Homo sapiens, Cancer cell lines, 48 h
[16] = Homo sapiens, Melanoma cell, 48 h, read-out: pGI50 (converted)
[17] = Homo sapiens, Melanoma cell, 48 h

Row | SMILES | GI (Leukemia cell) [µM] | GI50 (Leukemia cell) [µM] | GI (NSCLC) [µM] | GI50 (NSCLC) [µM] | TGI (NSCLC) [µM] | GI [1] [µM] | GI50 [1] [µM] | TGI [1] [µM] | GI50 [2, 14] [µM] | TGI [2, 15] [µM] | GI50 (Melanoma cell; [16]) [µM] | TGI (Melanoma cell; [17]) [µM] | GI [3] [µM] | GI50 [3] [µM] | GI [4] [µM] | GI50 [4, 15] [µM] | TGI [4, 15] [µM] | GI [5] [µM] | GI50 [5] [µM] | GI [6] [µM] | other results
1 | CC[C@]1(O)C[C@H]2CN(CCc3c([nH]c4ccccc34)[C@@](C(=O)OC)(c3cc4c(cc3OC)N(C=O)[C@H]3[C@@](O)(C(=O)OC)[C@H](OC(C)=O)[C@]5(CC)C=CCN6CC[C@]43[C@@H]65)C2)C1.O=S(=O)(O)O [VINCRISTINE SULFATE] | 0.1 | 0.1 | 0.25 | 0.251 | 15.8 | 0.1 | 0.1 | 3.98 | 0.126 | 6.31 | 0.158 | 7.94 | 0.32 | 0.316 | 0.32 | 0.316 | 20 | 0.13 | 0.126 | 0.32 | TGI (Leukemia cell): 15.8 µM; CC50 (Melanoma cell; [17]): 251 µM; TGI [3]: 20 µM; TGI [5]: 6.31 µM; GI50 [6]: 0.316 µM; TGI [6]: 7.94 µM; Activity (HT-29 [7]): Active; Activity [8]: Active
2 | COc1ccc2c(c1)/C(=C\c1c(C)nc3sc(C)nn13)C(=O)N2 | 1.15 | 1.15 | 5.37 | 5.37 | 56.2 | 0.69 | 0.692 | 41.7 | 2.51 | 38 | 6.31 | 69.2 | 5.01 | 5.01 | 6.17 | 6.17 | 91.2 | 3.89 | 3.89 | 2.63 | TGI (Leukemia cell): 38 µM; GI50 [2]: 2.51 µM; GI50 (Melanoma cell): 6.31 µM; TGI [3]: 72.4 µM; GI50 [6]: 2.63 µM; TGI [6]: 75.9 µM; Activity (HT-29 [9]): Dose-dependent effect; Activity (HT-29 [10]): 58%; Activity [8]: Dose-dependent effect; Activity (HT-29 [11]): Active; Activity (HT-29 [12]): Active; Activity (HT-29 [13]): Active
3 | Cc1nn2c(/C=C3/C(=O)Nc4ccccc43)c(-c3ccc(Cl)cc3)nc2s1 | 17.78 | 17.8 | 19.05 | 19.1 | 45.7 | 18.62 | 18.6 | 44.7 | 3.24 | 16.6 | 20 | 35.5 | 25.7 | 25.7 | 17.78 | 17.8 | 33.1 | 12.3 | 12.3 | 16.98 | GI50 [2]: 3.24 µM; LC50 [2, 15]: 38.9 µM; GI50 (Melanoma cell): 19.95 µM; CC50 (Melanoma cell; [17]): 47.9 µM; LC50 (concentration killing 50% of cells) [4, 15]: 46.8 µM; TGI [5]: 32.4 µM; GI50 [6]: 17 µM; TGI [6]: 42.7 µM
4 | Cc1cn2c(/C=C3/C(=O)N(C)c4ccccc43)c(C)nc2s1 | 5.01 | 5.01 | 17.78 | 17.8 | 75.9 | 4.57 | 4.57 | 69.2 | 8.71 | 51.3 | 13.2 | 72.4 | 15.49 | 15.5 | 22.39 | 22.4 | 97.7 | 21.38 | 21.4 | 5.5 | TGI (Leukemia cell): 20.9 µM; GI50 [2]: 8.71 µM; GI50 (Melanoma cell): 13.18 µM; TGI [3]: 74.1 µM; GI50 [6]: 5.5 µM; TGI [6]: 55 µM
